Consider 17 compounds from ChEMBL document CHEMBL5038571, “Design and Synthesis of EZH2-Based PROTACs to Degrade the PRC2 Complex for Targeting the Noncatalytic Activity of EZH2” (J Med Chem, 2021).

Calls of active or inactive are those of the source. The calls are words filed in the database; no cut-off is given here.

In test [1] the target is Histone-lysine N-methyltransferase EZH2 (Homo sapiens, UniProt Q15910). Type of test: cell-based, Sf9.
Test [2] deals with T1, Protein cereblon/Histone-lysine N-methyltransferase EZH2 (Homo sapiens) (UniProt Q15910+Q96SW2). The test can be described thus: PROTAC activity at CRBN E3 ligase/EZH2 in PRC2 complex in human WSUDLCL2 cells assessed as reduction in H3K27me3 level at 1 uM incubated for 48 hrs by Western blot analysis. Format: cell-based. The method in brief:
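WSU-DLCL-2 cells treated 48 h (1 μM for the single-concentration screen), lysed; SDS-PAGE, nitrocellulose transfer, 5% milk block, primary antibody 4 °C overnight, chemiluminescence. Bands quantified by densitometry, normalized to GAPDH, expressed relative to DMSO-treated cells; mean ± SD of three independent experiments, t-test.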
(In general: Immunoblotting shows a protein as a band on a membrane.)

Test [3] addresses T1, Protein cereblon/Histone-lysine N-methyltransferase EZH2 (Homo sapiens). Kind of test: PROTAC activity at CRBN E3 ligase/EZH2 in PRC2 complex in human WSUDLCL2 cells assessed as reduction in EZH2 level at 2.5 uM measured after 48 hrs by Western blot analysis. Type of test: cell-based. The method in brief:
(§1)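 WSU-DLCL-2 cells exposed 48 h to PROTAC or control analogues at 2.5 μM, with thalidomide and EPZ6438 at 10 μM; PRC2 subunit levels then read by western blot.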

The target is the same in test [4]. Kind of test: PROTAC activity at CRBN E3 ligase/EZH2 in PRC2 complex in human WSUDLCL2 cells assessed as reduction in RbAp48 level at 2.5 uM measured after 48 hrs by Western blot analysis. Format: cell-based. The method in brief:
as §1

Test [5] shares this target. The test can be described thus: PROTAC activity at CRBN E3 ligase/EZH2 in PRC2 complex in human WSUDLCL2 cells assessed as reduction in EED level at 2.5 uM measured after 48 hrs by Western blot analysis. Type of test: cell-based. The method in brief: as §1
Test [6] has the same target. The test can be described thus: PROTAC activity at CRBN E3 ligase/EZH2 in PRC2 complex in human WSUDLCL2 cells assessed as reduction in SUZ12 level at 2.5 uM measured after 48 hrs by Western blot analysis. Format: cell-based. The method in brief: as §1

Chain of Histone-lysine N-methyltransferase EZH2 (Q15910 whole entry): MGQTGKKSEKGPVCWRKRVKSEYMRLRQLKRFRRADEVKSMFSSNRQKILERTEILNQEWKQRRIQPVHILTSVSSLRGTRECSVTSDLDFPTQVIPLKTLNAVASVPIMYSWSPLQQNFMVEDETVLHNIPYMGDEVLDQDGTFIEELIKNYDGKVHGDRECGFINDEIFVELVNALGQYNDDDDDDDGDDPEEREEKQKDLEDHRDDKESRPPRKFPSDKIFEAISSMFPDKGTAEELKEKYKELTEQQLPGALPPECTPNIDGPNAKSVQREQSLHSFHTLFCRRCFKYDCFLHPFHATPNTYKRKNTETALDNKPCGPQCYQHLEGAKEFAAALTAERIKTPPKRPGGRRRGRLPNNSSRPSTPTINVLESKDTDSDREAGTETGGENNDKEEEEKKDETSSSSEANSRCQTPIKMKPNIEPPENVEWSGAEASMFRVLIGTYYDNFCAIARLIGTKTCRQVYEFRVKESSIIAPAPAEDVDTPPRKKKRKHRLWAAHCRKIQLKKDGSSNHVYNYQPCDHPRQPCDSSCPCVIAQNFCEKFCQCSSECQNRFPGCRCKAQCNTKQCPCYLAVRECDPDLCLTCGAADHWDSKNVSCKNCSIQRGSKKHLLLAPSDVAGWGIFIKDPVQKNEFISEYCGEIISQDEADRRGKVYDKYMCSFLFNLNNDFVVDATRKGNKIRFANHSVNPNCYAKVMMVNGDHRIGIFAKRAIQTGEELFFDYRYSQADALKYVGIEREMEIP
T1 sequence (Q15910 whole entry, looked up): as the sequence (Q15910 whole entry) above
T1 sequence (Q96SW2 whole entry, looked up): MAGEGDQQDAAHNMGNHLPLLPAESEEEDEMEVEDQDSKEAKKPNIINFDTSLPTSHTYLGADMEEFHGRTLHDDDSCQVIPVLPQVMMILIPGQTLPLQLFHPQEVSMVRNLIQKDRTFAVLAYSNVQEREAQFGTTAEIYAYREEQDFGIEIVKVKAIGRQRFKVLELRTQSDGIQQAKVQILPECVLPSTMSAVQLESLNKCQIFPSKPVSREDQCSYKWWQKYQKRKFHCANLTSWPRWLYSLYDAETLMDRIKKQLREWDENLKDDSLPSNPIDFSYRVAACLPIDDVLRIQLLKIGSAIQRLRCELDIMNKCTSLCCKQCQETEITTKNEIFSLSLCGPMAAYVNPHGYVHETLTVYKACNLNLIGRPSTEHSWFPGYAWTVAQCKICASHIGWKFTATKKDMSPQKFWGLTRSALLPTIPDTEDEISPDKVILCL

Broadly, the IC50 is the concentration needed to halve the response being measured. Low readings indicate inhibition by little substance, high ones a need for much substance. As for `CCN(c1cc(-c2ccc(CN3CCN(CCCCCCCCCCOc4cccc5c4C(=O)N(C4CCC(=O)NC4=O)C5=O)CC3)cc2)cc(C(=O)NCc2c(C)cc(C)[nH]c2=O)c1C)C1CCOCC1` (stereo not given), inhibition in test [1] was half-maximal at 17 nM (IC50). Also, the outcome in test [2] was Active.

As to `CCN(c1cc(-c2ccc(CN3CCN(CCCCCCCCCCCOc4cccc5c4C(=O)N(C4CCC(=O)NC4=O)C5=O)CC3)cc2)cc(C(=O)NCc2c(C)cc(C)[nH]c2=O)c1C)C1CCOCC1` (stereo not given), the IC50 in test [1] is 30 nM. Besides, in test [2], the result was Active.

Compound `CCN(c1cc(-c2ccc(CN3CCN(CCCCCCOc4cccc5c4C(=O)N(C4CCC(=O)NC4=O)C5=O)CC3)cc2)cc(C(=O)NCc2c(C)cc(C)[nH]c2=O)c1C)C1CCOCC1` (stereo not given) registered an IC50 in test [1] of 3.9 nM.

Take `CC[C@H](C)n1cc(C)c2c(C(=O)NCc3c(C)cc(C)[nH]c3=O)cc(-c3ccc(N4CCN(CCCCOc5cccc6c5C(=O)N(C5CCC(=O)NC5=O)C6=O)CC4)nc3)cc21` (stereo not given in full): half-maximal inhibition in test [1] (IC50) was put at 5.5 nM.

Regarding `CC[C@H](C)n1cc(C)c2c(C(=O)NCc3c(C)cc(C)[nH]c3=O)cc(-c3ccc(N4CCN(CCCCCOc5cccc6c5C(=O)N(C5CCC(=O)NC5=O)C6=O)CC4)nc3)cc21` (stereo not given in full), it took 5.8 nM to reach half-maximal inhibition in test [1] (IC50). The IC50 values of the last two compounds are within 1.5-fold of each other.

Regarding `CC[C@H](C)n1cc(C)c2c(C(=O)NCc3c(C)cc(C)[nH]c3=O)cc(-c3ccc(N4CCN(CCCCCCCCCCCOc5cccc6c5C(=O)N(C5CCC(=O)NC5=O)C6=O)CC4)nc3)cc21` (stereo not given in full), 165 nM corresponded to half-maximal inhibition in test [1] (IC50). In test [2], the outcome was Active.

As to `CC[C@H](C)n1cc(C)c2c(C(=O)NCc3c(C)cc(C)[nH]c3=O)cc(-c3ccc(N4CCN(CCCCCCCCOc5cccc6c5C(=O)N(C5CCC(=O)NC5=O)C6=O)CC4)nc3)cc21` (stereo not given in full), in test [1], the half-inhibitory concentration (IC50) is 7.3 nM. In addition, the result in test [2] was Active.

In test [1], `CC[C@H](C)n1cc(C)c2c(C(=O)NCc3c(C)cc(C)[nH]c3=O)cc(-c3ccc(N4CCN(CCCCCCCOc5cccc6c5C(=O)N(C5CCC(=O)NC5=O)C6=O)CC4)nc3)cc21` (stereo not given in full) registered an IC50 of 6.3 nM.

Turning to `CCN(c1cc(-c2ccc(CN3CCN(CCCCOc4cccc5c4C(=O)N(C4CCC(=O)NC4=O)C5=O)CC3)cc2)cc(C(=O)NCc2c(C)cc(C)[nH]c2=O)c1C)C1CCOCC1` (stereo not given), the IC50 in test [1] was 3.7 nM. In addition, the outcome in test [2] was Active.

Regarding `CCN(c1cc(-c2ccc(CN3CCN(CCCCCCCCCCCCOc4cccc5c4C(=O)N(C4CCC(=O)NC4=O)C5=O)CC3)cc2)cc(C(=O)NCc2c(C)cc(C)[nH]c2=O)c1C)C1CCOCC1` (stereo not given), the 50% inhibitory concentration (IC50) in test [1] was 53 nM.

As for `CCN(c1cc(-c2ccc(CN3CCN(CCCCCCCOc4cccc5c4C(=O)N(C4CCC(=O)NC4=O)C5=O)CC3)cc2)cc(C(=O)NCc2c(C)cc(C)n(C)c2=O)c1C)C1CCOCC1` (stereo not given), the result in test [3], in test [4], in test [5] and in test [6] was inactive. Besides, inhibition in test [1] was half-maximal at 23.3 nM (IC50).

`CCN(c1cc(-c2ccc(CN3CCN(CCCCCOc4cccc5c4C(=O)N(C4CCC(=O)NC4=O)C5=O)CC3)cc2)cc(C(=O)NCc2c(C)cc(C)[nH]c2=O)c1C)C1CCOCC1` (stereo not given) showed an IC50 in test [1] of 4.5 nM.

In test [1], `CCN(c1cc(-c2ccc(CN3CCN(CCCCCCCCCOc4cccc5c4C(=O)N(C4CCC(=O)NC4=O)C5=O)CC3)cc2)cc(C(=O)NCc2c(C)cc(C)[nH]c2=O)c1C)C1CCOCC1` (stereo not given) came in with an IC50 of 15 nM. Besides, the outcome in test [2] was Active.

As for `CC[C@H](C)n1cc(C)c2c(C(=O)NCc3c(C)cc(C)[nH]c3=O)cc(-c3ccc(N4CCN(CCCCCCOc5cccc6c5C(=O)N(C5CCC(=O)NC5=O)C6=O)CC4)nc3)cc21` (stereo not given in full), the concentration for half-maximal inhibition (IC50) in test [1] amounted to 4 nM.

Consider `CC[C@H](C)n1cc(C)c2c(C(=O)NCc3c(C)cc(C)[nH]c3=O)cc(-c3ccc(N4CCN(CCCCCCCCCCOc5cccc6c5C(=O)N(C5CCC(=O)NC5=O)C6=O)CC4)nc3)cc21` (stereo not given in full), for which half-maximal inhibition in test [1] (IC50) required 144 nM. Also, in test [2], the outcome was Active.

In turn, `CC[C@H](C)n1cc(C)c2c(C(=O)NCc3c(C)cc(C)[nH]c3=O)cc(-c3ccc(N4CCN(CCCCCCCCCOc5cccc6c5C(=O)N(C5CCC(=O)NC5=O)C6=O)CC4)nc3)cc21` (stereo not given in full) had a concentration for half-maximal inhibition (IC50) in test [1] of 16 nM. Further, the result in test [2] was Active.

`CCN(c1cc(-c2ccc(CN3CCN(CCCCCCCCOc4cccc5c4C(=O)N(C4CCC(=O)NC4=O)C5=O)CC3)cc2)cc(C(=O)NCc2c(C)cc(C)[nH]c2=O)c1C)C1CCOCC1` (stereo not given): the IC50 in test [1] worked out at 3.4 nM. The result in test [2] was Active.
